# This is a sample that favours compounds with a hit; in the whole collection about 3.4% have one here.
# CHT inh – inhibitors of human choline transporter CHT; B-score at 10 µM; actives 0.86% (n = 310,000); Q9GZV3; CHT-expressing cells, membrane potential dye, choline response; stronger effect = lower value;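 active = B-score over 3 SD under the library average, and starting fluorescence ratio not unusually high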;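 note: choline stimulus applied at its EC90 after an EC20 pre-addition; B-score computed on integrated fluorescence ratio after choline addition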
# CHT PAM – human CHT allosteric activation; Q9GZV3; CHT-expressing cells, membrane potential dye, choline EC20; stronger effect = higher value; LV-AA mutant CHT in HEK293 cells; B-score at 10 µM; actives 0.49% (n = 310,000); AID 488977;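 active = initial fluorescence not abnormally high and integrated response B-score, plate-corrected, over 3 SD above library mean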
# TMEM16A inh – blocks the mouse calcium-activated chloride channel TMEM16A. HEK293 TMEM16A/YFP iodide influx fluorescence, ionomycin. normalized B-score (activity score, 25-100; higher = stronger inhibition) at 10 µM. actives 1.2% (n = 310,000). AID 588511;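 active = ratio plate-corrected score three or more library SD toward inhibition, starting fluorescence score within five deviations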;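 note: score derived from kinetic fluorescence span divided by baseline fluorescence per well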
# Target sequence (Q8BHY3 whole entry, looked up): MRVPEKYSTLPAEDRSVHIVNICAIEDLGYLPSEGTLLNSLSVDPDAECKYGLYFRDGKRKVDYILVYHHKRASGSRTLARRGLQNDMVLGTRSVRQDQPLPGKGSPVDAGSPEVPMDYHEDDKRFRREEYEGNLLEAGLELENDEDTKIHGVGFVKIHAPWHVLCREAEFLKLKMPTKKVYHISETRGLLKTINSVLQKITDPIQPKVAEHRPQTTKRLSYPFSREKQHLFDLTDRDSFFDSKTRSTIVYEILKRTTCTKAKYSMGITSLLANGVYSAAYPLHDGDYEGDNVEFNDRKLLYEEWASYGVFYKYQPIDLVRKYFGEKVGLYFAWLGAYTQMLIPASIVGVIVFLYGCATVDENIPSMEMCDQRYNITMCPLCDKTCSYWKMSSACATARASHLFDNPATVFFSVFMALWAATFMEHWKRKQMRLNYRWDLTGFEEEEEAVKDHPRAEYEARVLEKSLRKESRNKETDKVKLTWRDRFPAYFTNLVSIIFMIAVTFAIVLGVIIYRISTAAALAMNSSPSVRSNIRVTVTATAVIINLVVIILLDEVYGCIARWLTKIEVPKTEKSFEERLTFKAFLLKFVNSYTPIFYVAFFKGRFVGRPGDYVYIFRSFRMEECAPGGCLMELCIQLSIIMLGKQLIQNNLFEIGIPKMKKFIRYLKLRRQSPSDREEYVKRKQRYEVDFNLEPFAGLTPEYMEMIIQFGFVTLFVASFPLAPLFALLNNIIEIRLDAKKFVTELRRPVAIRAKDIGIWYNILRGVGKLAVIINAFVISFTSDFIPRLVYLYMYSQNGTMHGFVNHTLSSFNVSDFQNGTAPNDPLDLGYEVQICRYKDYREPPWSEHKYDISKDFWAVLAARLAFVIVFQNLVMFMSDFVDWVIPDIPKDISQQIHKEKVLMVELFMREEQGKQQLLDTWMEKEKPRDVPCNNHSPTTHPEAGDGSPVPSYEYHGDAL
# TMEM16A act – activators or potentiators of mouse TMEM16A chloride channel. Q8BHY3. HEK293 TMEM16A/YFP-H148Q/I152L, iodide quench fluorescence; stronger effect = lower value. B-score at 10 µM. actives 0.3% (n = 340,000). AID 623877;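 active = fluorescence-ratio B-score plate-corrected deviation score at least 3 library SD below zero, with starting fluorescence score within 5 deviations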;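 note: channel opened by trigger with iodide after compound preincubation; score built on the fluorescence ratio of max minus min over baseline; more negative score means more quench and so TMEM16A activation or potentiation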
# IMP-1 inh – blocks Pseudomonas aeruginosa IMP-1 metallo-beta-lactamase; actives 0.45% (n = 290,000); purified IMP-1, nitrocefin hydrolysis, epi-absorbance fluorescence; inhibition, % at 5.6 µM;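 active = inhibition above the mean plus 3 SD of all compounds in the same screening run, cut at about 4.5% in these data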;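 note: 0% = IMP-1 with DMSO and 100% = DMSO wells lacking enzyme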
#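 System: purified IMP-1; amount: IMP-1 0.2 nM before substrate addition; compound: single dose, 5.6 µM; times: 25 °C, 15 min preincubation, 25 min reaction; signal: Epi-absorbance via hydrolysed-nitrocefin quenching of white-plate fluorescence, 480/530 nm, EDTA stop; benchmarks: DMSO with and without IMP-1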
# VIM-2 inhibitor – blocks Pseudomonas aeruginosa VIM-2 metallo-beta-lactamase | purified VIM-2, nitrocefin hydrolysis, epi-absorbance fluorescence | inhibition, % at 5.6 µM | actives 0.89% (n = 290,000);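 active = inhibition above the mean of all tested compounds plus 3 SD, cutoff set per screening run, cut at about 7.5% in these data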;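 note: red hydrolysis product quenches plate fluorescence so inhibitors raise well fluorescence; 0% = enzyme with DMSO and 100% = DMSO without enzyme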
# CHT inh conf – human CHT inhibition, confirmatory screen; shares compounds with CHT inh; CHT-expressing cells, choline membrane potential dye; LV-to-AA substituted CHT, HEK293 cells; CHT activity remaining % of control (stronger effect = lower value), % at 10 µM; actives 70% (n = 2,400); AID 493221;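 active = choline transporter activity left, mean of duplicates at 10 µM, below buffer-only control mean minus 3 SD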;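 note: depolarization triggered by choline at its EC90 following an EC20 pre-addition; 0% = hemicholinium-3 full block and 100% = buffer-only control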
# HEK293 CHT ctr – CHT inhibitor counter-screen hit in parental HEK293 cells. AID 493222. membrane potential ratio readout (active if shifted either direction beyond buffer ±3SD; no single direction) at 10 µM. shares compounds with CHT inh. actives 4% (n = 2,400). membrane potential dye, choline response; active = decrease or increase beyond buffer ±3SD;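 note: parental cells lack the transporter so any hit is non-specific; ratio is peak minus trough fluorescence over baseline after EC90 choline challenge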
# Starred values were filed as active, the others as inactive; i = inactive; . = not tested or not shown.
SMILES,CHT inh,CHT PAM,TMEM16A inh,TMEM16A act,IMP-1 inh,VIM-2 inhibitor,CHT inh conf,HEK293 CHT ctr
COc1cc(NC(C)CCCN)c2ncccc2c1 (configuration not stated),i,i,i,i,.,.,.,.
O=C(Nc1ccccc1Cl)c1ccc(S(=O)(=O)NCC2CCCO2)cc1 (configuration not stated),-6.4*,i,i,i,-4,-2,31%*,i
COc1ccccc1NC(=O)N1CCC(NC(=O)C2CCCCC2)CC1,i,i,i,i,-4,-2,.,.
COC(=O)N(NC(=O)C(O)(CCC(C)C)CCC(C)C)c1ccccc1,i,i,i,i,-2,-1,i,i
NS(=O)(=O)c1ccc(CCNCc2cc(Cl)ccc2OCc2ccccc2)cc1,-6.5*,i,i,i,0,0,50%*,i
Cc1onc(-c2ccccc2Cl)c1C(=O)Oc1cccc2cccnc12,-5.5*,i,i,i,-4,-3,i,i
CCCN1CCN(C(=S)Nc2ccc3nc(N4CCN(CC)CC4)cc(C)c3c2)CC1,-9.2*,i,i,i,-2,5,22%*,i
Cc1ccc(C(=O)CN2C(=O)NC3(CCc4ccccc43)C2=O)s1 (configuration not stated),.,.,.,i,.,.,.,.
Cc1ncoc1C(=O)Nc1ccc(Oc2ccccc2)cc1,-6*,i,i,i,-1,-1,57%*,i
COc1cccc(NC(=O)c2ccc(N3C(=O)C4CCC(C)CC4C3=O)cc2)c1 (configuration not stated),i,i,i,i,-3,-4,.,.
c1ccc(CN2CCN(c3nc4ccccc4n4cnnc34)CC2)cc1,-5.5*,i,i,i,-3,0,59%*,i
CCOc1cc(/C=C2/C(=O)ON=C2C)cc(Br)c1O,-9.6*,i,i,i,-7,-4,42%*,i
CC(/C=C1\SC(=S)N(NS(=O)(=O)c2ccccc2)C1=O)=C\c1ccccc1,-5.8*,i,i,i,-3,-3,55%*,i
O=C(O)c1ccc(NC2=C(Cl)C(=O)c3ccccc3C2=O)cc1,-10*,i,100*,i,-3,-3,32%*,i
CC1CCN(CC(=O)Nc2cccc(C(=O)Nc3cccc(C(F)(F)F)c3)c2)CC1,-6.4*,i,i,i,-3,-2,44%*,i
COc1ccc(S(=O)(=O)NCC2CCCO2)cc1NC(=O)c1ccc(Cl)cc1 (configuration not stated),i,i,i,i,.,.,.,.
O=[N+]([O-])c1cc(Cc2ccccc2)cc(C=Nc2ccc(N3CCOCC3)cc2)c1O,-5.9*,i,i,i,8.8*,-4,66%*,i
CN(C)c1ccc(NC(=O)CN2CCN(S(=O)(=O)c3cc(Cl)ccc3Cl)CC2)cc1,i,i,i,i,-5,-4,.,.
CCn1cc(CNC(=O)c2cc(COc3ccc(F)cc3F)on2)cn1,i,i,i,i,-1,-2,69%*,i
Cn1cccc1C(=O)NC1CCCCC1,i,i,i,i,.,.,.,.
O=C(CCC(=O)N1CCc2ccccc2C1)NCCc1ccc(Cl)cc1,i,i,i,i,-3,-1,.,.
COc1ccc(-n2cccc2/C=C2\C(=N)N3N=C(C(C)C)SC3=NC2=O)cc1,-6.1*,i,i,i,-2,-2,i,i
COc1ccc(CN(C)c2ncnc3sccc23)c(OC)c1OC,i,i,i,i,-2,2,65%*,i
Cc1cc(C(=O)OCC(=O)Nc2ccccc2C)c(C)o1,.,.,.,i,.,.,.,.
COCCN1Cc2cccc(C(=O)NCC3CCN(CC(C)C)C3)c2C1=O (configuration not stated),i,i,i,i,-2,-3,.,.
SMILES,CHT inh,CHT PAM,TMEM16A inh,TMEM16A act,IMP-1 inh,VIM-2 inhibitor,CHT inh conf,HEK293 CHT ctr
Cc1ccc(Nc2nc(N/N=C/c3c[nH]c4ccccc34)nc(N3CCOCC3)n2)cc1,i,i,i,i,-4,-5,.,.
Cc1ccccc1OCCSc1nnc(C)n1-c1ccccc1,-5.2*,i,i,i,-3,-3,i,i
Cc1cccc(-c2nc3c(c(SCC(N)=O)n2)CCCC3)c1,i,i,i,i,-3,-1,.,.
Cc1cccc(C)c1NC(=O)CSc1cc(C(=O)c2nccn2C)c2ccccc2n1,-9.5*,i,i,i,0,-3,i,i
COc1cccc(C2(C)NC(=O)N(CC(=O)c3cc(C)n(C4CC4)c3C)C2=O)c1 (configuration not stated),.,.,.,i,.,.,.,.
C=CCNC(=O)CSc1nnc(-c2ccccc2Cl)n1-c1c(C)n(C)n(-c2ccccc2)c1=O,i,i,i,i,-6,2,.,.
CC1=NC(C)(C)Cc2ccccc21,-10*,i,i,i,-1,-4,20%*,i
CS(=O)(=O)N(CC(O)Cn1c2ccccc2c2ccccc21)c1ccccc1 (configuration not stated),i,i,i,i,-3,-3,i,i
O=C(c1ccco1)N1CCC(c2nc(-c3ccccc3Cl)no2)CC1,-5.7*,i,i,i,-3,-2,i,i
CCOC(=O)C1(Cc2cccc(OC)c2)CCCN(CCO)C1 (configuration not stated),i,i,i,i,0,1,.,.
Cc1cc(C)c2nc(NC(=O)CN3C(=O)NC4(CCCC4)C3=O)sc2c1,i,i,i,i,.,.,.,.
Clc1ccccc1N1CCN(Cc2ccco2)CC1,i,i,i,i,2,0,.,.
CCN(C(=O)Cn1cnc2c1c(=O)n(C)c(=O)n2C)C1CCS(=O)(=O)C1 (configuration not stated),.,.,.,i,.,.,.,.
COc1ccccc1CC(Cc1nc2ccccc2[nH]1)c1nc2ccccc2[nH]1 (configuration not stated),-8.6*,i,i,i,-1,-2,36%*,i

# Screens (PubChem BioAssay)
